Measurements from PubChem BioAssay AID588785 (The Scripps Research Institute Molecular Screening Center, 2011).
Active and inactive are the calls of the source.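 How the source made its calls: active means spectra count ratio compound/DMSO 0.5 or lower for pPAFAH, with at most one off-target serine hydrolase also that low; inactive means ratio above 0.5 for pPAFAH, or two-plus off-targets hit.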

Assays:
Experiment in all cases: off-target hydrolase inhibition by ABPP-MudPIT – biochemical, LC-MS/MS, mouse brain membrane proteome, selectivity assay for pPAFAH inhibitor project, late-stage follow-up (AID 588785)
Nceh1 = conditions: ABPP-MudPIT FP-biotin spectral counts, at 1 µM, stronger effect = lower value
Method in brief: (§1)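 Material – mouse brain membrane proteome · Input – 1 mg/mL membrane protein · Medium – 50 mM Tris buffer, pH 8.0 · Reagent – 5 µM FP-biotin probe · Schedule – 30 min 37 °C compound, 2 h 25 °C probe · Signal – ABPP-MudPIT LC-MS/MS spectral counting · Evaluation – spectral-count ratio per serine hydrolase, compound over DMSO · Replicates – 3–4 biological replicates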

[1] = target: Platelet-activating factor acetylhydrolase (Mus musculus) (UniProt Q60963); conditions: ABPP-MudPIT FP-biotin spectral counts, Pla2g7 (pPAFAH), at 1 µM, stronger effect = lower value
Sequence of Platelet-activating factor acetylhydrolase (Mus musculus) (Q60963 whole entry, looked up): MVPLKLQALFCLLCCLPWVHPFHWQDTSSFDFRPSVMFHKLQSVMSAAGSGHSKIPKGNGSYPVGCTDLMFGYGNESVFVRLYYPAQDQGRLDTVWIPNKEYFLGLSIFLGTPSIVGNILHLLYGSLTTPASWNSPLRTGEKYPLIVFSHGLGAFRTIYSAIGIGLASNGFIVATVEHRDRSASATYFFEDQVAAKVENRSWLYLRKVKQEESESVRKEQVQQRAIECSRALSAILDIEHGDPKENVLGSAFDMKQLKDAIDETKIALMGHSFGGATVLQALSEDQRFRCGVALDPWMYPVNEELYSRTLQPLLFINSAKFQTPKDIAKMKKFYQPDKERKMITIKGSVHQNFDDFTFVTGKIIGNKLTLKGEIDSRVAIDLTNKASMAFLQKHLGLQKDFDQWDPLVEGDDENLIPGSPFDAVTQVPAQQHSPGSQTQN
Method in brief: as §1

Acot2 = conditions: ABPP-MudPIT FP-biotin spectral counts, at 1 µM, stronger effect = lower value
Method in brief: as §1

Pafah1b2 = conditions: ABPP-MudPIT FP-biotin spectral counts, at 1 µM, stronger effect = lower value
Method in brief: as §1

Acot1 = conditions: ABPP-MudPIT FP-biotin spectral counts, at 1 µM, stronger effect = lower value
Method in brief: as §1

Bat5 = conditions: ABPP-MudPIT FP-biotin spectral counts, at 1 µM, stronger effect = lower value
Method in brief: as §1

Abhd11 = conditions: ABPP-MudPIT FP-biotin spectral counts, at 1 µM, stronger effect = lower value
Method in brief: as §1

Pafah1b3 = conditions: ABPP-MudPIT FP-biotin spectral counts, at 1 µM, stronger effect = lower value
Method in brief: as §1

Abhd12 = conditions: ABPP-MudPIT FP-biotin spectral counts, at 1 µM, stronger effect = lower value
Method in brief: as §1

Rbbp9 = conditions: ABPP-MudPIT FP-biotin spectral counts, at 1 µM, stronger effect = lower value
Method in brief: as §1

Parl = conditions: ABPP-MudPIT FP-biotin spectral counts, at 1 µM, stronger effect = lower value
Method in brief: as §1

Fam108a = conditions: ABPP-MudPIT FP-biotin spectral counts, at 1 µM, stronger effect = lower value
Method in brief: as §1

Fasn = conditions: ABPP-MudPIT FP-biotin spectral counts, at 1 µM, stronger effect = lower value
Method in brief: as §1

Esd = conditions: ABPP-MudPIT FP-biotin spectral counts, at 1 µM, stronger effect = lower value
Method in brief: as §1

Prepl = conditions: ABPP-MudPIT FP-biotin spectral counts, at 1 µM, stronger effect = lower value
Method in brief: as §1

Ache = conditions: ABPP-MudPIT FP-biotin spectral counts, at 1 µM, stronger effect = lower value
Method in brief: as §1

Fam108b1 = conditions: ABPP-MudPIT FP-biotin spectral counts, at 1 µM, stronger effect = lower value
Method in brief: as §1

Lactb = conditions: ABPP-MudPIT FP-biotin spectral counts, at 1 µM, stronger effect = lower value
Method in brief: as §1

Apeh = conditions: ABPP-MudPIT FP-biotin spectral counts, at 1 µM, stronger effect = lower value
Method in brief: as §1

[2] = target: Acyl-protein thioesterase 1 (Mus musculus) (UniProt P97823); conditions: ABPP-MudPIT FP-biotin spectral counts, Lypla1, at 1 µM, stronger effect = lower value
Sequence of Acyl-protein thioesterase 1 (Mus musculus) (P97823 whole entry, looked up): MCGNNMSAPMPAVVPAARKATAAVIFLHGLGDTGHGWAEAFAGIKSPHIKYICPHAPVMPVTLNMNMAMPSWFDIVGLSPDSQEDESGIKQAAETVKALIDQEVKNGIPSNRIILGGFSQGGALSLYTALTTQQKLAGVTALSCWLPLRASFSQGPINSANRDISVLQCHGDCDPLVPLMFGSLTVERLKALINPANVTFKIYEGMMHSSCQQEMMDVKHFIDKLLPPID
Method in brief: as §1

Pme1 = conditions: ABPP-MudPIT FP-biotin spectral counts, at 1 µM, stronger effect = lower value
Method in brief: as §1

Lyplal1 = conditions: ABPP-MudPIT FP-biotin spectral counts, at 1 µM, stronger effect = lower value
Method in brief: as §1

Acot7 = conditions: ABPP-MudPIT FP-biotin spectral counts, at 1 µM, stronger effect = lower value
Method in brief: as §1

Pnpla8 = conditions: ABPP-MudPIT FP-biotin spectral counts, at 1 µM, stronger effect = lower value
Method in brief: as §1

Dpp8 = conditions: ABPP-MudPIT FP-biotin spectral counts, at 1 µM, stronger effect = lower value
Method in brief: as §1

Acot3 = conditions: ABPP-MudPIT FP-biotin spectral counts, at 1 µM, stronger effect = lower value
Method in brief: as §1

Abhd4 = Abhd4 (UniProt Q8VD66); conditions: ABPP-MudPIT FP-biotin spectral counts, at 1 µM, stronger effect = lower value
Sequence of Abhd4 (Q8VD66 whole entry, looked up): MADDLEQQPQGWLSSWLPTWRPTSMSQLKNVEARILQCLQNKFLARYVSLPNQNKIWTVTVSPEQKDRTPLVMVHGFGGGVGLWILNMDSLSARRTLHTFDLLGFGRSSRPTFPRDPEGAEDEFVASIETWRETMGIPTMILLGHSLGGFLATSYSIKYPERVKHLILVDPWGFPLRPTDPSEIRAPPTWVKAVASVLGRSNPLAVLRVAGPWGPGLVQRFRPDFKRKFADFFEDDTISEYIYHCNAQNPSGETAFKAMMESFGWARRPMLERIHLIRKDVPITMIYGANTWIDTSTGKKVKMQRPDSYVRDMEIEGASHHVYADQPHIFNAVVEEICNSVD
Method in brief: as §1

Es1 = conditions: ABPP-MudPIT FP-biotin spectral counts, at 1 µM, stronger effect = lower value
Method in brief: as §1

Magl = conditions: ABPP-MudPIT FP-biotin spectral counts, at 1 µM, stronger effect = lower value
Method in brief: as §1

Tpp2 = conditions: ABPP-MudPIT FP-biotin spectral counts, at 1 µM, stronger effect = lower value
Method in brief: as §1

[3] = target: Palmitoyl-protein thioesterase ABHD10, mitochondrial (Mus musculus) (UniProt Q6PE15); conditions: ABPP-MudPIT FP-biotin spectral counts, at 1 µM, stronger effect = lower value
Sequence of Palmitoyl-protein thioesterase ABHD10, mitochondrial (Mus musculus) (Q6PE15 whole entry, looked up): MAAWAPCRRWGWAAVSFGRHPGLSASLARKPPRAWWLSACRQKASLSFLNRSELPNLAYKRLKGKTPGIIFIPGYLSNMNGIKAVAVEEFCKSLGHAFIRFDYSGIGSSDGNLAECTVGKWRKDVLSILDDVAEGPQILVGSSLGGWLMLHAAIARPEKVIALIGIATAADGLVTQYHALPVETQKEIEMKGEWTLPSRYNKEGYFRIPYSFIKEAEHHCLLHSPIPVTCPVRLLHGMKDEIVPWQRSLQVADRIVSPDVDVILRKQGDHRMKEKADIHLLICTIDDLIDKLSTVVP
Method in brief: as §1

Acot6 = conditions: ABPP-MudPIT FP-biotin spectral counts, at 1 µM, stronger effect = lower value
Method in brief: as §1

Dpp9 = conditions: ABPP-MudPIT FP-biotin spectral counts, at 1 µM, stronger effect = lower value
Method in brief: as §1

Pla2g15 = conditions: ABPP-MudPIT FP-biotin spectral counts, at 1 µM, stronger effect = lower value
Method in brief: as §1

Lypla2 = conditions: ABPP-MudPIT FP-biotin spectral counts, at 1 µM, stronger effect = lower value
Method in brief: as §1

Pnpla6 = conditions: ABPP-MudPIT FP-biotin spectral counts, at 1 µM, stronger effect = lower value
Method in brief: as §1

Abhd3 = conditions: ABPP-MudPIT FP-biotin spectral counts, at 1 µM, stronger effect = lower value
Method in brief: as §1

Prcp = conditions: ABPP-MudPIT FP-biotin spectral counts, at 1 µM, stronger effect = lower value
Method in brief: as §1

[4] = target: Prolyl endopeptidase (Mus musculus) (UniProt Q9QUR6); conditions: ABPP-MudPIT FP-biotin spectral counts, Prep, at 1 µM, stronger effect = lower value
Sequence of Prolyl endopeptidase (Mus musculus) (Q9QUR6 whole entry, looked up): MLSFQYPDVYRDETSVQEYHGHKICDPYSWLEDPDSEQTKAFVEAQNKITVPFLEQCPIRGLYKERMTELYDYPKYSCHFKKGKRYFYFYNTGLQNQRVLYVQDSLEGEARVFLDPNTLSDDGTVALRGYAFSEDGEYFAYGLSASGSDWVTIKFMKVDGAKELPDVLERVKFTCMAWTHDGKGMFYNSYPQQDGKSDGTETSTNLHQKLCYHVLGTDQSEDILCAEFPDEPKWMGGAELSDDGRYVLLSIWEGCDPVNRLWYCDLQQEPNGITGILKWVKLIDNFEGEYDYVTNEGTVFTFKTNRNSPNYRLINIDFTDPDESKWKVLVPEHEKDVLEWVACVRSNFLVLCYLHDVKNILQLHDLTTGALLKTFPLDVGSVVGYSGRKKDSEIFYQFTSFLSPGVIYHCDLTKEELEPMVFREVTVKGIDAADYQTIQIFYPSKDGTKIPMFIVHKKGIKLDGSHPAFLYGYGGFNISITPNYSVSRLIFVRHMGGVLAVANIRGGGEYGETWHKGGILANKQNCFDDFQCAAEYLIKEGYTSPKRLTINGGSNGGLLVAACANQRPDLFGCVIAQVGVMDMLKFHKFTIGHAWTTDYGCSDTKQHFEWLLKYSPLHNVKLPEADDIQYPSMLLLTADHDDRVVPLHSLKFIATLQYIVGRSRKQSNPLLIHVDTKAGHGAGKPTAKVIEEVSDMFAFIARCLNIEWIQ
Method in brief: as §1

[5] = target: Monoacylglycerol lipase ABHD6 (Mus musculus) (UniProt Q8R2Y0); conditions: ABPP-MudPIT FP-biotin spectral counts, at 1 µM, stronger effect = lower value
Sequence of Monoacylglycerol lipase ABHD6 (Mus musculus) (Q8R2Y0 whole entry, looked up): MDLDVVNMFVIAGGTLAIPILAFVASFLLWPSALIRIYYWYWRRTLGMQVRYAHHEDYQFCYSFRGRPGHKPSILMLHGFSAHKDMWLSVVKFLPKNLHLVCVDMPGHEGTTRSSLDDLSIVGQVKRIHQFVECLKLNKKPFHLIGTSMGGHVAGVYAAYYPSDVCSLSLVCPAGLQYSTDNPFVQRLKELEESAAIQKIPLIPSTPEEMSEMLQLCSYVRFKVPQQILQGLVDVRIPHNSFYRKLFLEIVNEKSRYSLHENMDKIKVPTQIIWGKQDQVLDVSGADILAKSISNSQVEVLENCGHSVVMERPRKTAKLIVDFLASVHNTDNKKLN
Method in brief: as §1

Faah = conditions: ABPP-MudPIT FP-biotin spectral counts, at 1 µM, stronger effect = lower value
Method in brief: as §1

Fam108c1 = conditions: ABPP-MudPIT FP-biotin spectral counts, at 1 µM, stronger effect = lower value
Method in brief: as §1

Lipe = conditions: ABPP-MudPIT FP-biotin spectral counts, at 1 µM, stronger effect = lower value
Method in brief: as §1

## Cc1cc(N2CCN(C(=O)Oc3ccc(-c4ccccc4)cn3)CC2)c2ccccc2n1
Nceh1
  spectra count ratio compound/DMSO: 1.1 (inactive)
[1]
  spectra count ratio compound/DMSO: 0.1
Acot2
  spectra count ratio compound/DMSO: 1.4 (inactive)
Pafah1b2
  spectra count ratio compound/DMSO: 0.8 (inactive)
Acot1
  spectra count ratio compound/DMSO: 1 (inactive)
Bat5
  spectra count ratio compound/DMSO: 0.9 (inactive)
Abhd11
  spectra count ratio compound/DMSO: 1 (inactive)
Pafah1b3
  spectra count ratio compound/DMSO: 0.8 (inactive)
Abhd12
  spectra count ratio compound/DMSO: 1.1 (inactive)
Rbbp9
  spectra count ratio compound/DMSO: 1.3 (inactive)
Parl
  spectra count ratio compound/DMSO: 1.1 (inactive)
Fam108a
  spectra count ratio compound/DMSO: 0.9 (inactive)
Fasn
  spectra count ratio compound/DMSO: 1 (inactive)
Esd
  spectra count ratio compound/DMSO: 1.2 (inactive)
Prepl
  spectra count ratio compound/DMSO: 1.1 (inactive)
Ache
  spectra count ratio compound/DMSO: 0.9 (inactive)
Fam108b1
  spectra count ratio compound/DMSO: 1.1 (inactive)
Lactb
  spectra count ratio compound/DMSO: 0.7 (inactive)
Apeh
  spectra count ratio compound/DMSO: 0.9 (inactive)
[2]
  spectra count ratio compound/DMSO: 1.6 (inactive)
Pme1
  spectra count ratio compound/DMSO: 1.3 (inactive)
Lyplal1
  spectra count ratio compound/DMSO: 1.2 (inactive)
Acot7
  spectra count ratio compound/DMSO: 0.7 (inactive)
Pnpla8
  spectra count ratio compound/DMSO: 0.9 (inactive)
Dpp8
  spectra count ratio compound/DMSO: 0.9 (inactive)
Acot3
  spectra count ratio compound/DMSO: 0.8 (inactive)
Abhd4
  spectra count ratio compound/DMSO: 1 (inactive)
Es1
  spectra count ratio compound/DMSO: 0
Magl
  spectra count ratio compound/DMSO: 1.3 (inactive)
Tpp2
  spectra count ratio compound/DMSO: 1.2 (inactive)
[3]
  spectra count ratio compound/DMSO: 1.5 (inactive)
Acot6
  spectra count ratio compound/DMSO: 1 (inactive)
Dpp9
  spectra count ratio compound/DMSO: 1.1 (inactive)
Pla2g15
  spectra count ratio compound/DMSO: 0.8 (inactive)
Lypla2
  spectra count ratio compound/DMSO: 1.7 (inactive)
Pnpla6
  spectra count ratio compound/DMSO: 0.8 (inactive)
Abhd3
  spectra count ratio compound/DMSO: 1.3 (inactive)
Prcp
  spectra count ratio compound/DMSO: 1 (inactive)
[4]
  spectra count ratio compound/DMSO: 1.2 (inactive)
[5]
  spectra count ratio compound/DMSO: 1.1 (inactive)
Faah
  spectra count ratio compound/DMSO: 0.8 (inactive)
Fam108c1
  spectra count ratio compound/DMSO: 1 (inactive)
Lipe
  spectra count ratio compound/DMSO: 1.3 (inactive)
